Variants at the floor of the assay were thinned out.
B1: tRNA (parent)
chain: GUUCCGUUGGCGUAAUGGUAACGCGUCUCCCUCCUAAGGAGAAGACUGCGGGUUCGAGUCCCGUACGGAACG

Variants of: B1
Experiment: yeast fitness relative to wild type (ratio to wild type); higher = fitter; tRNA-Arg(CCU), competitive growth, 37 C, YPD
In short: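 Variants of the tRNA-Arg(CCU) gene, chemically synthesised with a 3% per-site mutation rate at 69 sites, were placed at the native genomic locus in Saccharomyces cerevisiae. The pooled strains were competed in YPD at 37°C for 24 hours in six parallel replicates. Gene amplicons from the start population and from each end population were read by 100-nucleotide paired-end sequencing. Darwinian fitness relative to wild type came from changes in genotype frequencies; genotypes needed ≥ 100 starting reads, and estimates < 0.5 were set to 0.5.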
In the case of GUUCCGUUGGCGUAAUGGUAACGCGUCUCCCUCCUAAGGAGAAGACUGCCAGUUCGAGUCCCGUACGGAACG, the yeast fitness is reported as 0.76.
Work on GUUCCGUUGGCGUAAUGGUAACGCGUCUCCCUCCUAAGGAGAAGACUGCCGGUUCGAGUUCAGUACGGAACG yielded a yeast fitness of 0.676.
With GUUCCGUUGGCGUAAUGGUAACGCGUCUCCCUCCUAAGGAGAAGACUGCUGGUUCGAGUCCCGUACGCAACG the yeast fitness was 0.804.
In the case of GUUCCGUUGGCGUAAUGGUAACGCGUCUCCCUCCUAAGGAGAAGACUGCAGGUUCGAGUCCAGUACGGAACG, the yeast fitness is reported as 0.875.
Variant GUUCCGUUGGCGUAAUGGUAACGCGUCUCCCUCCUAAGGAGAAGACUGUGGGUUCGAAUCCCGUACGGAACG has a yeast fitness of 0.948.
GUUCCGUUGGCGUAAUGGUAACGCGUCUCCCUCCUAAGGAGAAGACUGCGAGUUGGAGUCCCGUACGGAACG gave a yeast fitness of 0.648.
In the case of GUUCCGUUGGCGUAAUGGUAACGCGUCUCCCUCCUAAGGAGAAGACUGCCGGUUUGAGUCCCGUACGGAACG, the yeast fitness is reported as 0.716.
GUUCCGUUGGCGUAAUGGUAACGCGUCUCCCUCCUAAGGAGAAGACUGCCGGUUGGAGUCCCGUACGGAACG gave a yeast fitness of 0.56.
For GUUCCGUUGGCGUAAUGGUAACGCGUCUCCCUCCUAAGGAGAAGACUGCGAGUUCGAGUCCCUUAAGGAACG, the yeast fitness was no more than 0.5.
For GUUCCGUUGGCGUAAUGGUAACGCGUCUCCCUCCUAAGGAGAAGACUGUGGGUUCGAGCCCCGUACGGAACG, the yeast fitness was 0.91.
Variant GUUCCGUUGGCGUAAUGGUAACGCGUCUCCCUCCUAAGGAGAAGACUGCCGGUUCGCGUCUCGUACGGAACG has a yeast fitness of 0.613.
In the case of GUUCCGUUGGCGUAAUGGUAACGCGUCUCCCUCCUAAGGAGAAGACUGCCGGUUCGAGUCUCGUACGGAACG, the yeast fitness is reported as 0.609.
Variant GUUCCGUUGGCGUAAUGGUAACGCGUCUCCCUCCUAAGGAGAAGACUGCGAUUUCGAGUCCAGUACGGAACG has a yeast fitness of no more than 0.5.
GUUCCGUUGGCGUAAUGGUAACGCGUCUCCCUCCUAAGGAGAAGACUGCAGCUUCGAGUCCCGUACGGAACG showed a yeast fitness of 0.663.
Variant GUUCCGUUGGCGUAAUGGUAACGCGUCUCCCUCCUAAGGAGAAGACUGCCGGUUCGAGUCCGGUAUGGAACG has a yeast fitness of 0.968.
GUUCCGUUGGCGUAAUGGUAACGCGUCUCCCUCCUAAGGAGAAGACUGCCGGUUAGCGUCCCGUACGGAACG gave a yeast fitness of 0.559.
Work on GUUCCGUUGGCGUAAUGGUAACGCGUCUCCCUCCUAAGGAGAAGACUGCCGGUUCGAGUCCCGUGCGGAACG yielded a yeast fitness of 0.766.
GUUCCGUUGGCGUAAUGGUAACGCGUCUCCCUCCUAAGGAGAAGACUGUGGGUUCGAGUCCCAUACGGAACG showed a yeast fitness of 0.908.
GUUCCGUUGGCGUAAUGGUAACGCGUCUCCCUCCUAAGGAGAAGACUGUGGGUUCGAGUCCCCUACGGAACG showed a yeast fitness of 0.703.
GUUCCGUUGGCGUAAUGGUAACGCGUCUCCCUCCUAAGGAGAAGACUGCGAGUUCGACUCCCGUACGGAACG showed a yeast fitness of 0.901.
In the case of GUUCCGUUGGCGUAAUGGUAACGCGUCUCCCUCCUAAGGAGAAGACUGCCGGCUCGAGUCCCGUACGGAACG, the yeast fitness is reported as 0.614.
GUUCCGUUGGCGUAAUGGUAACGCGUCUCCCUCCUAAGGAGAAGACUGCAGGUUCGAGUGCCGUACGGAACG gave a yeast fitness of 0.748.
With GUUCCGUUGGCGUAAUGGUAACGCGUCUCCCUCCUAAGGAGAAGACUGCAGGUUCGAGUUCCGUACGGAACG the yeast fitness was 0.819.
GUUCCGUUGGCGUAAUGGUAACGCGUCUCCCUCCUAAGGAGAAGACUGUGGGAUCGAGUCCCGUACGGAACG gave a yeast fitness of 0.791.
In the case of GUUCCGUUGGCGUAAUGGUAACGCGUCUCCCUCCUAAGGAGAAGACUGCAGGUUCGAGUCCCGUACCUAACG, the yeast fitness is reported as no more than 0.5.
GUUCCGUUGGCGUAAUGGUAACGCGUCUCCCUCCUAAGGAGAAGACUGUGAGUUCGAGUCCCGUACGGUACG showed a yeast fitness of 0.573.
For GUUCCGUUGGCGUAAUGGUAACGCGUCUCCCUCCUAAGGAGAAGACUGCCGGUUCGGGUCCCGUACGGAACG, the yeast fitness was 0.789.
Variant GUUCCGUUGGCGUAAUGGUAACGCGUCUCCCUCCUAAGGAGAAGACUGCGAGUUCAAGUCCGGUACGGAACG has a yeast fitness of no more than 0.5.
With GUUCCGUUGGCGUAAUGGUAACGCGUCUCCCUCCUAAGGAGAAGACUGUGCGUUCGAGUCCCGUACGGCACG the yeast fitness was no more than 0.5.
For GUUCCGUUGGCGUAAUGGUAACGCGUCUCCCUCCUAAGGAGAAGACUGUGGGUUCGAGUCUCGUACGGAGCG, the yeast fitness was 0.831.
GUUCCGUUGGCGUAAUGGUAACGCGUCUCCCUCCUAAGGAGAAGACUGUAGGUUCGAGUCCCGUACGGAACG showed a yeast fitness of 0.93.
With GUUCCGUUGGCGUAAUGGUAACGCGUCUCCCUCCUAAGGAGAAGACUGCGAGUUCGUGUCCCGUUCGGAACG the yeast fitness was no more than 0.5.
GUUCCGUUGGCGUAAUGGUAACGCGUCUCCCUCCUAAGGAGAAGACUGCCGGUUCGAGACCCGUACGGAACG showed a yeast fitness of 0.703.
GUUCCGUUGGCGUAAUGGUAACGCGUCUCCCUCCUAAGGAGAAGACUGCAGGAUCGGAUCCCGUACGGCACG gave a yeast fitness of 0.657.
Variant GUUCCGUUGGCGUAAUGGUAACGCGUCUCCCUCCUAAGGAGAAGACUGCAGGUUGGAGUCCCGUACGGAACG has a yeast fitness of 0.514.
GUUCCGUUGGCGUAAUGGUAACGCGUCUCCCUCCUAAGGAGAAGACUGCAGGUUUGAGUCCCGUACGGAACG gave a yeast fitness of 0.893.
In the case of GUUCCGUUGGCGUAAUGGUAACGCGUCUCCCUCCUAAGGAGAAGACUGUGGAUUCGAGUCCCGUACGGAACG, the yeast fitness is reported as 0.748.

From the RNAGym collection of RNA variant scans (doi:10.1126/science.aae0568)
